Source: ChEMBL document CHEMBL1128354, “Fluorenylalkanoic and benzoic acids as novel inhibitors of cell adhesion processes in leukocytes” (J Med Chem, 1995)

Key:
Homo sapiens [1] = organism: Homo sapiens; assay: In vitro ability to inhibit the adhesion of neutrophil activated by platelet activating factor (PAF) to serum-coated plastic wells was determined; format: functional
Outline: (§1)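 Human blood PMN, isolated and RBC-lysed, at 4×10^6/mL were preincubated with compound (from 100× DMSO stocks) for 10 min at 37 °C in wells coated with 10% pooled human serum. PAF was then added to 1 μM and adherence run for 10 min. Adherent cells quantitated by BCA protein assay. Seven dilutions in duplicate gave IC50, averaged over at least three experiments ± SEM.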

[2] = LD50 value for endothelial cells was determined; format: ADME, cell-based, Endothelial cell; settings: human, read-out: LD50 (the source's name)
Outline: (§2)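 Viability read-out for LD50: human PMN (isolated from heparinised blood of unmedicated volunteers) or endothelial cell suspension in phenol red-free medium, with compound, incubated in serum-coated wells for 30 min at 37 °C. Calcein AM (added as 2 μM solution in HBSS++) for a further 30 min. Fluorescence read at ex/em 485/535 nm from live-cell esterase cleavage.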

[3] = (§3) LD50 value for polymorphonuclear granulocytes was determined; format: functional; settings: Homo sapiens; read-out: LD50 (the source's name); outline: as §2
[4] = In vitro ability to inhibit adherence of activated polymorphonuclear granulocytes to endothelial cells using IFN gamma-(HUVEC) assay was determined; settings: Homo sapiens
Homo sapiens [5] = organism: Homo sapiens; assay: In vitro ability to inhibit the adhesion of neutrophil activated by tumor necrosis factor (alpha-TNF) to serum-coated plastic wells.; format: functional, organism-based
Outline: as §1, with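 “human serum. TNF-α was then” for “human serum. PAF was then”, “added to 0.6 nM and adherence” for “added to 1 μM and adherence”, “run for 20 min. Adherent” for “run for 10 min. Adherent”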

[6] = as §3; format: ADME; settings: human, read-out: LD50 (the source's name); outline: as §2

Compound	IC50 (Homo sapiens [5])	further results
O=C(Nc1ccc(C(=O)O)cc1)OCCC1c2cc(Cl)ccc2-c2ccc(Cl)cc21	9.8 µM	IC50 (Homo sapiens [1]): 17.8 µM; CC50 [2]: 82.3 µM; CC50 [3]: 62.5 µM; IC50 [4]: 26.1 µM
O=C(O)c1cccc(OCCCC2c3ccccc3-c3ccccc32)c1	13.8 µM	
O=C(Nc1ccc(C(=O)O)cc1)OCC1c2ccccc2-c2ccccc21	> 500 µM	
O=C(O)CCCCC1c2ccccc2-c2ccccc21	87 µM	
O=C(O)c1ccccc1OCCC1c2ccccc2-c2ccccc21	73.3 µM	
O=C(Nc1ccccc1C(=O)O)OC1c2ccccc2-c2ccccc21	19 µM	
CC(C)C[C@H](NC(=O)OCC1c2ccccc2-c2ccccc21)C(=O)O	78 µM	
O=C(O)C(CCCCC1c2ccccc2-c2ccccc21)Cc1ccccc1 (stereo unspecified)	6 µM	CC50 [2]: 72 µM; IC50 [4]: 10.2 µM; CC50 [6]: 79 µM
O=C(O)c1cccc(OCCC2c3ccccc3-c3ccccc32)c1	31 µM	
O=C(O)CC1c2ccccc2-c2ccccc21	> 200 µM	
O=C(O)c1ccc(CC2c3ccccc3-c3ccccc32)cc1	27.6 µM	IC50 (Homo sapiens [1]): 17.8 µM; CC50 [2]: > 1000 µM; IC50 [4]: 91.2 µM; CC50 [6]: 306 µM
O=C(O)c1ccc(CC2c3cc(Cl)ccc3-c3ccc(Cl)cc32)cc1	29.1 µM	
O=C(O)c1ccccc1OCCCCCC1c2ccccc2-c2ccccc21	15.8 µM	
O=C(O)CCCCCCCC1c2ccccc2-c2ccccc21	32.2 µM	
O=C(O)c1ccc(OCCCCC2c3cc(Cl)ccc3-c3ccc(Cl)cc32)cc1	8.1 µM	
O=C(O)CCCCCC1c2ccccc2-c2ccccc21	55.2 µM	
O=C(O)C1c2ccccc2-c2ccccc21	> 200 µM	

Compound	IC50 (Homo sapiens [5])	further results
O=C(O)c1ccc(OCCC2c3ccccc3-c3ccccc32)cc1	14 µM	
O=C(N[C@@H](Cc1ccccc1)C(=O)O)OCC1c2ccccc2-c2ccccc21	58 µM	
O=C(O)c1cccc(OCCCCC2c3ccccc3-c3ccccc32)c1	6.6 µM	
O=C(O)c1ccc(OCCCC2c3ccccc3-c3ccccc32)cc1	15.6 µM	IC50 (Homo sapiens [1]): 36.4 µM; CC50 [2]: > 1000 µM; IC50 [4]: 23.2 µM; CC50 [6]: 281 µM
O=C(O)c1ccc(C2c3ccccc3-c3ccccc32)cc1	81.6 µM	
O=C(O)CCC1c2ccccc2-c2ccccc21	> 200 µM	
O=C(O)c1cccc(OCCCCCC2c3ccccc3-c3ccccc32)c1	5.23 µM	
O=C(Nc1ccc(C(=O)O)cc1)OC1c2ccccc2-c2ccccc21	30 µM	
O=C(O)c1ccccc1OCCCC1c2ccccc2-c2ccccc21	55.4 µM	
CC(C)(C)c1ccc2c(c1)C(CCCCOc1ccc(C(=O)O)cc1)c1cc(C(C)(C)C)ccc1-2	8 µM	
CC(C)(C)c1ccc2c(c1)C(Cc1ccc(C(=O)O)cc1)c1cc(C(C)(C)C)ccc1-2	> 200 µM	
O=C(O)CCCC1c2ccccc2-c2ccccc21	97 µM	
Cc1ccc2c(c1)C(COC(=O)N[C@@H](CC(C)C)C(=O)O)c1cc(C)ccc1-2	41.7 µM	IC50 (Homo sapiens [1]): 31.7 µM; CC50 [2]: 354 µM; IC50 [4]: 117 µM; CC50 [6]: 343 µM
O=C(O)CCCCCCCCCC1c2ccccc2-c2ccccc21	11.6 µM	
O=C(O)c1ccc(OCCCCCC2c3ccccc3-c3ccccc32)cc1	7.13 µM	IC50 (Homo sapiens [1]): 11.7 µM; CC50 [2]: > 1000 µM; IC50 [4]: 48.2 µM; CC50 [6]: 295 µM
O=C(Nc1ccc(C(=O)O)cc1)OCCC1c2ccccc2-c2ccccc21	30 µM	
O=C(O)c1ccc(OCCCCC2c3ccccc3-c3ccccc32)cc1	7.53 µM	IC50 (Homo sapiens [1]): 5.2 µM; CC50 [2]: > 1000 µM; IC50 [4]: 19.8 µM; CC50 [6]: 113 µM
